Experimental data as given in ChEMBL document CHEMBL1150220, “Additional cytotoxic polyacetylenes from the marine sponge Petrosia species” (2001).
In brackets after ≈: the same amount, converted by molar mass.

Test system: Simian virus 40
Test: Inhibition of SV40 DNA replication assessed as [alpha32P]dATP formation at 500 uM after 90 mins by agarose gel electrophoresis
Format: functional
Conditions: Betapolyomavirus macacae, 1.5 h
In short: (§1)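 Cell-free SV40 DNA replication in Tris creatine phosphate buffer (pH 7.7) with creatine kinase, 7 mM MgCl2, 0.5 mM DTT, 4 mM ATP, 200 µM UTP/GTP/CTP, 100 µM dATP/dGTP/dCTP, SV40 T-Ag, origin-containing pUC DNA and replication proteins. The [α-32P]dATP variant ran 90 min at 37 °C, was stopped with EDTA/SDS/tRNA, and DNA was resolved on 1.0% agarose (12-14 h, 2 V/cm) and autoradiographed.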

Going from `C#C/C=C\CCCCCCCCCCCCCC/C=C\CCC/C=C/C(O)CCCCC#C[C@H](O)C#CCCCCCC/C=C/[C@H](O)C#C` (some centres undefined) to `C#C/C=C\CCCCCCCCCCCCC/C=C/C(=O)CCCC/C=C\CCCCC#C[C@@H](O)C#CCCCCCC/C=C/[C@H](O)C#C` [PETROTETRAYNDIOL C], the inhibition at 500 µM falls from 100% to 81%.

`C#C/C=C\CCCCCCCCCCCCCC/C=C\CCCC/C=C\CCCC(O)C#CC(O)C#CCCCCCC/C=C/[C@H](O)C#C` (some centres undefined) [PETROTETRAYNTRIOL A] and `C#C/C=C\CCCCCCCCCCCCCCC(=O)CCCCC/C=C\CCCCC#CC(O)C#CCCCCCC/C=C/C(O)C#C` (centres undefined) [PETROTETRAYNDIOL D] are the same in inhibition at 500 µM: 100% for the first, 100% for the second.

`C#C/C=C\CCCCCCCCCCCCCC/C=C\CCCC/C=C\CCCCc1cc(=O)cc(CCCCCC/C=C/C(O)C#C)o1` (centres undefined) [PETROCORTYNE C] gave an inhibition at 500 µM of 100%.

Test system: SK-MEL-2
Test: Cytotoxicity against human SK-MEL-2 cells
Format: functional
Conditions: read-out: ED50 (the source's name)

First: C#C/C=C\CCCCCCCCCCCCCC/C=C\CCC/C=C/C(O)CCCCC#C[C@H](O)C#CCCCCCC/C=C/[C@H](O)C#C (some centres undefined)
Second: C#C/C=C\CCCCCCCCCCCCC/C=C/C(=O)CCCC/C=C\CCCCC#C[C@@H](O)C#CCCCCCC/C=C/[C@H](O)C#C [PETROTETRAYNDIOL C]
The EC50 of the first is 1.8-fold lower: 2.3 µg/mL (≈ 3.43 µM) for the first, 4.1 µg/mL (≈ 6.13 µM) for the second.

Compared with `C#C/C=C\CCCCCCCCCCCCCC/C=C\CCCC/C=C\CCCC(O)C#CC(O)C#CCCCCCC/C=C/[C@H](O)C#C` (some centres undefined) [PETROTETRAYNTRIOL A], `C#C/C=C\CCCCCCCCCCCCCCC(=O)CCCCC/C=C\CCCCC#CC(O)C#CCCCCCC/C=C/C(O)C#C` (centres undefined) [PETROTETRAYNDIOL D] is higher in EC50: 3.9 µg/mL (≈ 5.81 µM) for the first, > 10 µg/mL for the second.

Work on `C#C/C=C\CCCCCCCCCCCCCC/C=C\CCCC/C=C\CCCCc1cc(=O)cc(CCCCCC/C=C/C(O)C#C)o1` (centres undefined) [PETROCORTYNE C] yielded an EC50 of 2.4 µg/mL (≈ 3.58 µM).

Test system: HCT-15
Test: Cytotoxicity against human HCT15 cells
Format: functional
Conditions: read-out: ED50 (the source's name)

`C#C/C=C\CCCCCCCCCCCCCC/C=C\CCC/C=C/C(O)CCCCC#C[C@H](O)C#CCCCCCC/C=C/[C@H](O)C#C` (some centres undefined) and `C#C/C=C\CCCCCCCCCCCCC/C=C/C(=O)CCCC/C=C\CCCCC#C[C@@H](O)C#CCCCCCC/C=C/[C@H](O)C#C` [PETROTETRAYNDIOL C] are within 1.5-fold of each other in EC50: 5 µg/mL (≈ 7.45 µM) for the first, 5.7 µg/mL (≈ 8.52 µM) for the second.

`C#C/C=C\CCCCCCCCCCCCCC/C=C\CCCC/C=C\CCCC(O)C#CC(O)C#CCCCCCC/C=C/[C@H](O)C#C` (some centres undefined) [PETROTETRAYNTRIOL A] and `C#C/C=C\CCCCCCCCCCCCCCC(=O)CCCCC/C=C\CCCCC#CC(O)C#CCCCCCC/C=C/C(O)C#C` (centres undefined) [PETROTETRAYNDIOL D] cannot be ordered by EC50: 12.9 µg/mL (≈ 19.2 µM) for the first, > 10 µg/mL for the second.

Molecule `C#C/C=C\CCCCCCCCCCCCCC/C=C\CCCC/C=C\CCCCc1cc(=O)cc(CCCCCC/C=C/C(O)C#C)o1` (centres undefined) [PETROCORTYNE C] has an EC50 of 7.5 µg/mL (≈ 11.2 µM).

Test system: Simian virus 40
Test: Inhibition of SV40 DNA replication assessed as [alpha32P]dATP formation at 250 uM after 90 mins by agarose gel electrophoresis
Format: functional
Conditions: Betapolyomavirus macacae, 1.5 h
In short: as §1

Going from `C#C/C=C\CCCCCCCCCCCCCC/C=C\CCC/C=C/C(O)CCCCC#C[C@H](O)C#CCCCCCC/C=C/[C@H](O)C#C` (some centres undefined) to `C#C/C=C\CCCCCCCCCCCCC/C=C/C(=O)CCCC/C=C\CCCCC#C[C@@H](O)C#CCCCCCC/C=C/[C@H](O)C#C` [PETROTETRAYNDIOL C], the inhibition at 250 µM falls from 94% to 46%.

First: C#C/C=C\CCCCCCCCCCCCCC/C=C\CCCC/C=C\CCCC(O)C#CC(O)C#CCCCCCC/C=C/[C@H](O)C#C (some centres undefined) [PETROTETRAYNTRIOL A]
Second: C#C/C=C\CCCCCCCCCCCCCCC(=O)CCCCC/C=C\CCCCC#CC(O)C#CCCCCCC/C=C/C(O)C#C (centres undefined) [PETROTETRAYNDIOL D]
The inhibition at 250 µM of the first is lower: 77% for the first, 80% for the second.

`C#C/C=C\CCCCCCCCCCCCCC/C=C\CCCC/C=C\CCCCc1cc(=O)cc(CCCCCC/C=C/C(O)C#C)o1` (centres undefined) [PETROCORTYNE C] showed an inhibition at 250 µM of 100%.

Test system: XF498
Test: Cytotoxicity against human XF498 cells
Format: functional
Conditions: read-out: ED50 (the source's name)

First: C#C/C=C\CCCCCCCCCCCCCC/C=C\CCC/C=C/C(O)CCCCC#C[C@H](O)C#CCCCCCC/C=C/[C@H](O)C#C (some centres undefined)
Second: C#C/C=C\CCCCCCCCCCCCCC/C=C\CCCC/C=C\CCCC(O)C#CC(O)C#CCCCCCC/C=C/[C@H](O)C#C (some centres undefined) [PETROTETRAYNTRIOL A]
The EC50 of the first is 2.3-fold lower: 8 µg/mL (≈ 11.9 µM) for the first, 18.5 µg/mL (≈ 27.6 µM) for the second.

`C#C/C=C\CCCCCCCCCCCCCC/C=C\CCCC/C=C\CCCCc1cc(=O)cc(CCCCCC/C=C/C(O)C#C)o1` (centres undefined) [PETROCORTYNE C] and `C#C/C=C\CCCCCCCCCCCCCCC(=O)CCCCC/C=C\CCCCC#CC(O)C#CCCCCCC/C=C/C(O)C#C` (centres undefined) [PETROTETRAYNDIOL D] cannot be ordered by EC50: > 10 µg/mL for the first, > 10 µg/mL for the second.

Test system: A549
Test: Cytotoxicity against human A549 cells
Format: functional
Conditions: read-out: ED50 (the source's name)

`C#C/C=C\CCCCCCCCCCCCCC/C=C\CCC/C=C/C(O)CCCCC#C[C@H](O)C#CCCCCCC/C=C/[C@H](O)C#C` (some centres undefined) and `C#C/C=C\CCCCCCCCCCCCC/C=C/C(=O)CCCC/C=C\CCCCC#C[C@@H](O)C#CCCCCCC/C=C/[C@H](O)C#C` [PETROTETRAYNDIOL C] cannot be ordered by EC50: 26.3 µg/mL (≈ 39.2 µM) for the first, > 10 µg/mL for the second.

`C#C/C=C\CCCCCCCCCCCCCC/C=C\CCCC/C=C\CCCC(O)C#CC(O)C#CCCCCCC/C=C/[C@H](O)C#C` (some centres undefined) [PETROTETRAYNTRIOL A] and `C#C/C=C\CCCCCCCCCCCCCCC(=O)CCCCC/C=C\CCCCC#CC(O)C#CCCCCCC/C=C/C(O)C#C` (centres undefined) [PETROTETRAYNDIOL D] cannot be ordered by EC50: > 30 µg/mL for the first, > 10 µg/mL for the second.

`C#C/C=C\CCCCCCCCCCCCCC/C=C\CCCC/C=C\CCCCc1cc(=O)cc(CCCCCC/C=C/C(O)C#C)o1` (centres undefined) [PETROCORTYNE C] was tested, and the EC50 was > 10 µg/mL.

Test system: Simian virus 40
Test: Inhibition of SV40 DNA replication assessed as [alpha32P]dATP formation at 125 uM after 90 mins by agarose gel electrophoresis
Format: functional
Conditions: Betapolyomavirus macacae, 1.5 h
In short: as §1

Compared with `C#C/C=C\CCCCCCCCCCCCCC/C=C\CCC/C=C/C(O)CCCCC#C[C@H](O)C#CCCCCCC/C=C/[C@H](O)C#C` (some centres undefined), `C#C/C=C\CCCCCCCCCCCCC/C=C/C(=O)CCCC/C=C\CCCCC#C[C@@H](O)C#CCCCCCC/C=C/[C@H](O)C#C` [PETROTETRAYNDIOL C] is lower in inhibition at 125 µM: 79% for the first, 45% for the second.

Going from `C#C/C=C\CCCCCCCCCCCCCC/C=C\CCCC/C=C\CCCC(O)C#CC(O)C#CCCCCCC/C=C/[C@H](O)C#C` (some centres undefined) [PETROTETRAYNTRIOL A] to `C#C/C=C\CCCCCCCCCCCCCCC(=O)CCCCC/C=C\CCCCC#CC(O)C#CCCCCCC/C=C/C(O)C#C` (centres undefined) [PETROTETRAYNDIOL D], the inhibition at 125 µM rises from 63% to 66%.

Molecule `C#C/C=C\CCCCCCCCCCCCCC/C=C\CCCC/C=C\CCCCc1cc(=O)cc(CCCCCC/C=C/C(O)C#C)o1` (centres undefined) [PETROCORTYNE C] has an inhibition at 125 µM of 89%.

Test system: SK-OV-3
Test: Cytotoxicity against human SKOV3 cells
Format: functional
Conditions: read-out: ED50 (the source's name)

First: C#C/C=C\CCCCCCCCCCCCCC/C=C\CCC/C=C/C(O)CCCCC#C[C@H](O)C#CCCCCCC/C=C/[C@H](O)C#C (some centres undefined)
Second: C#C/C=C\CCCCCCCCCCCCC/C=C/C(=O)CCCC/C=C\CCCCC#C[C@@H](O)C#CCCCCCC/C=C/[C@H](O)C#C [PETROTETRAYNDIOL C]
The EC50 of the first is 2.2-fold lower: 1.9 µg/mL (≈ 2.83 µM) for the first, 4.2 µg/mL (≈ 6.28 µM) for the second.

Compared with `C#C/C=C\CCCCCCCCCCCCCC/C=C\CCCC/C=C\CCCC(O)C#CC(O)C#CCCCCCC/C=C/[C@H](O)C#C` (some centres undefined) [PETROTETRAYNTRIOL A], `C#C/C=C\CCCCCCCCCCCCCCC(=O)CCCCC/C=C\CCCCC#CC(O)C#CCCCCCC/C=C/C(O)C#C` (centres undefined) [PETROTETRAYNDIOL D] is higher in EC50: 4.2 µg/mL (≈ 6.26 µM) for the first, > 10 µg/mL for the second.

Work on `C#C/C=C\CCCCCCCCCCCCCC/C=C\CCCC/C=C\CCCCc1cc(=O)cc(CCCCCC/C=C/C(O)C#C)o1` (centres undefined) [PETROCORTYNE C] yielded an EC50 of 0.7 µg/mL (≈ 1.04 µM).
